Assay type in all cases: functional
Common to all, as to parameters: scale not given: the % may be the effect or the level left

Test [1] has as its system Rattus norvegicus. In words: Antiinflammatory activity in Wistar albino rat assessed as reduction in carrageenan-induced paw edema at 50 mg/kg, po administered 30 mins prior to carrageenan challenge measured after 2 hrs by plethysmometer. The procedure, abridged:
(§1)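 Rats housed under standard light and temperature with free food and water; food withdrawn 12 h before and during testing; six rats per group, control given tween 80. Oral dosing 30 min before subplantar injection of 0.1 mL 1% w/v carrageenan in normal saline into left hind paw. Paw volume read by plethysmometer at baseline and 1, 2, 3, 4 h; %AI = (Vc−Vt)/Vc×100.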
For orientation: The carrageenan paw model is a standard test of acute inflammation.

The subject of test [2] is Rattus norvegicus. Nature of the test: Antiinflammatory activity in Wistar albino rat assessed as reduction in carrageenan-induced paw edema at 50 mg/kg, po administered 30 mins prior to carrageenan challenge measured after 3 hrs by plethysmometer. The procedure, abridged:
as §1

For test [3], the system named is Rattus norvegicus. In words: Antiinflammatory activity in Wistar albino rat assessed as reduction in carrageenan-induced paw edema at 50 mg/kg, po administered 30 mins prior to carrageenan challenge measured after 1 hr by plethysmometer. In outline: as §1
Test [4] relates to Rattus norvegicus. Nature of the test: Antiinflammatory activity in Wistar albino rat assessed as reduction in carrageenan-induced paw edema at 50 mg/kg, po administered 30 mins prior to carrageenan challenge measured after 4 hrs by plethysmometer. The procedure, abridged:
as §1

The subject of test [5] is Rattus norvegicus. Nature of the test: Antiinflammatory activity in Wistar albino rat assessed as reduction in carrageenan-induced paw edema at 10 mg/kg, po administered 30 mins prior to carrageenan challenge measured after 2 hrs by plethysmometer. In outline:
as §1

Test [6] has as its system Rattus norvegicus. In words: Antiinflammatory activity in Wistar albino rat assessed as reduction in carrageenan-induced paw edema at 10 mg/kg, po administered 30 mins prior to carrageenan challenge measured after 3 hrs by plethysmometer. In outline: as §1
The subject of test [7] is Rattus norvegicus. In words: Antiinflammatory activity in Wistar albino rat assessed as reduction in carrageenan-induced paw edema at 10 mg/kg, po administered 30 mins prior to carrageenan challenge measured after 1 hr by plethysmometer. In outline: as §1
Test [8] has as its system Rattus norvegicus. In words: Antiinflammatory activity in Wistar albino rat assessed as reduction in carrageenan-induced paw edema at 10 mg/kg, po administered 30 mins prior to carrageenan challenge measured after 4 hrs by plethysmometer. The procedure, abridged:
as §1

On to `Cc1cc(C)nc(-n2nc(-c3ccc(Cl)cc3)cc2C(F)(F)F)n1`, for which the Activity is 54% in the test on Rattus norvegicus [1], 58% with Rattus norvegicus [2], 35% in the test on Rattus norvegicus [3] and 53% with Rattus norvegicus [4].
In the case of `Cc1cc(C)nc(N2N=C(c3ccc(F)cc3)C[C@@]2(O)C(F)(F)F)n1`, the Activity turned out to be 51% in the test on Rattus norvegicus [1], 54% in the test with Rattus norvegicus [2], 49% with Rattus norvegicus [3] and 38% with Rattus norvegicus [4].
On to `Cc1cc(C)nc(N2N=C(c3ccccc3)C[C@@]2(O)C(F)(F)F)n1`, for which the Activity turned out to be 47% with Rattus norvegicus [1], 50% in the test with Rattus norvegicus [2], 44% in the test on Rattus norvegicus [3] and 45% in the test with Rattus norvegicus [4].
For `Cc1cc(C)nc(-n2nc(C(F)(F)F)cc2-c2ccc(Cl)cc2)n1`, the Activity with Rattus norvegicus [1] stood at 64%; in the test on Rattus norvegicus [2], 76%; with Rattus norvegicus [3], 55%; in the test with Rattus norvegicus [4], 63%.
`Cc1cc(C)nc(-n2nc(-c3ccc(F)cc3)cc2C(F)(F)F)n1`: the Activity in the test with Rattus norvegicus [1] was 38%; in the test with Rattus norvegicus [2], 55%; with Rattus norvegicus [3], 26%; in the test with Rattus norvegicus [4], 49%.
`Cc1cc(C)nc(N2N=C(C(F)(F)F)C[C@@]2(O)C(F)(F)F)n1`: the Activity amounted to 44% in the test with Rattus norvegicus [1], 49% in the test on Rattus norvegicus [2], 42% with Rattus norvegicus [3] and 23% in the test with Rattus norvegicus [4].
For the compound `Cc1ccc(C2=NN(c3nc(C)cc(C)n3)[C@](O)(C(F)(F)F)C2)cc1`, the Activity in the test with Rattus norvegicus [1] was found to be 35%; in the test with Rattus norvegicus [2], 54%; in the test on Rattus norvegicus [3], 32%; in the test on Rattus norvegicus [4], 50%.
Take `Cc1ccc(-c2cc(C(F)(F)F)nn2-c2nc(C)cc(C)n2)cc1`: the Activity in the test on Rattus norvegicus [1] is recorded as 55%; in the test with Rattus norvegicus [2], 69%; with Rattus norvegicus [3], 48%; with Rattus norvegicus [4], 53%.
For the compound `Cc1cc(C)nc(-n2nc(-c3cccs3)cc2C(F)(F)F)n1`, the Activity in the test with Rattus norvegicus [1] was found to be 18%; with Rattus norvegicus [2], 47%; in the test with Rattus norvegicus [3] it was 8.6%; in the test with Rattus norvegicus [4], 37%.
The corresponding values for `Cc1cc(C)nc(-n2nc(-c3ccccc3)cc2C(F)(F)F)n1` are 20%, 59%, 4.3% and 56%.
`COc1ccc(-c2cc(C(F)(F)F)nn2-c2nc(C)cc(C)n2)cc1`: the Activity with Rattus norvegicus [1] was found to be 59%; with Rattus norvegicus [2], 72%; in the test with Rattus norvegicus [3], 56%; in the test on Rattus norvegicus [4] it was 61%.
The corresponding values for `Cc1cc(C)nc(-n2nc(C(F)(F)F)cc2-c2ccc(F)cc2)n1` are 59%, 67%, 29% and 58%.
Turning to `Cc1cc(C)nc(-n2nc(C(F)(F)F)cc2C(F)(F)F)n1`, the Activity in the test with Rattus norvegicus [1] was determined as 46%; in the test with Rattus norvegicus [2] it was 57%; with Rattus norvegicus [3], 34%; with Rattus norvegicus [4], 44%.
`COc1ccc2c(c1)c(CC(=O)O)c(C)n2C(=O)c1ccc(Cl)cc1` [INDOMETHACIN]: the Activity in the test on Rattus norvegicus [5] amounted to 75%; in the test on Rattus norvegicus [6], 78%; in the test with Rattus norvegicus [7] it was 69%; with Rattus norvegicus [8], 74%.
Consider `Cc1cc(C)nc(-n2nc(C(F)(F)F)cc2-c2ccccc2)n1`, for which the Activity in the test with Rattus norvegicus [1] turned out to be 43%; in the test on Rattus norvegicus [2], 62%; with Rattus norvegicus [3], 33%; with Rattus norvegicus [4] it was 51%.
Consider `Cc1cc(C)nc(N2N=C(c3ccc(Cl)cc3)C[C@@]2(O)C(F)(F)F)n1`, for which the Activity in the test on Rattus norvegicus [1] was 50%; with Rattus norvegicus [2], 59%; in the test with Rattus norvegicus [3], 5.7%; in the test with Rattus norvegicus [4] it was 45%.
